Experimental data published in ChEMBL document CHEMBL1156144, “Biaryl ethers as novel non-nucleoside reverse transcriptase inhibitors with improved potency against key mutant viruses” (J Med Chem, 2009).

Assays:
Rattus norvegicus = assay: AUC in Sprague-Dawley rat at 2 mg/kg, iv; assay type: ADME, organism-based, Plasma; set-up: dose 2 mg/kg, route intravenous; conditions: in vivo
[1] = test system: Human immunodeficiency virus; assay: Antiviral activity against HIV with reverse transcriptase K103N/Y181C double mutant infected in human MT2 cells assessed as inhibition of viral replication measuring p24 level after 3 days in presence of 10% fetal bovine serum; assay type: functional; conditions: Human immunodeficiency virus 1, MT2, Serum, 72 h; read-out: CIC95
Method in brief: (§1)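 Multiple-cycle replication (Spread) assay in MT2 cells with H9IIIB-background mutant virus. Cells were infected overnight at moi ≈ 0.01 without compound, washed, then cultured 3 days across a range of compound concentrations in medium with 10% FBS. p24 was measured in supernatants. CIC95 is the lowest concentration inhibiting replication by ≥95%, reported as the geometric mean of ≥2 determinations.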

[2] = Half life in Sprague-Dawley rat at 2 mg/kg, iv; assay type: ADME, organism-based; set-up: dose 2 mg/kg, route intravenous; conditions: in vivo
[3] = test system: Human immunodeficiency virus; assay: Antiviral activity against wild type HIV H9-3B infected in human MT2 cells assessed as inhibition of viral replication measuring p24 level after 3 days in presence of 50% normal human serum; assay type: functional; conditions: Human immunodeficiency virus 1, H9-3B, 72 h, read-out: CIC95
Method in brief: (§2)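 Multiple-cycle spread assay in MT2 cells with wild-type H9IIIB virus. Cells were infected overnight at moi ≈ 0.01 without compound, washed, then cultured 3 days across varying compound concentrations in RPMI 1640 with 10% FBS or 50% NHS. p24 was measured in supernatants. CIC95 is the lowest concentration inhibiting replication ≥95%, as the geometric mean of ≥2 determinations.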

[4] = test system: Human immunodeficiency virus; assay: Antiviral activity against wild type HIV H9-3B infected in human MT2 cells assessed as inhibition of viral replication measuring p24 level after 3 days in presence of 10% fetal bovine serum; assay type: functional; conditions: Human immunodeficiency virus 1, MT2, Serum; read-out: CIC95; method in brief: as §2
[5] = test system: Human immunodeficiency virus; assay: Antiviral activity against HIV with reverse transcriptase Y181C mutant infected in human MT2 cells assessed as inhibition of viral replication measuring p24 level after 3 days in presence of 10% fetal bovine serum; assay type: functional; conditions: Human immunodeficiency virus 1, MT2, Serum, 72 h; read-out: CIC95; method in brief: as §1
[6] = Clearance in Sprague-Dawley rat at 2 mg/kg, iv; assay type: ADME, organism-based; set-up: dose 2 mg/kg, route intravenous; conditions: in vivo
[7] = test system: Human immunodeficiency virus; assay: Antiviral activity against HIV with reverse transcriptase K103N mutant infected in human MT2 cells assessed as inhibition of viral replication measuring p24 level after 3 days in presence of 10% fetal bovine serum; assay type: functional; conditions: Human immunodeficiency virus 1, MT2, Serum, 72 h; read-out: CIC95; method in brief: as §1
[8] = biological target: Human immunodeficiency virus type 1 reverse transcriptase (Human immunodeficiency virus 1, UniProt Q72547, K103N); assay: Inhibition of RNA-dependent DNA polymerase activity of recombinant HIV reverse transcriptase K103N mutant assessed as BrdU incorporation by standard ECL assay
[9] = Volume of distribution in Sprague-Dawley rat at 2 mg/kg, iv; assay type: ADME, organism-based; set-up: dose 2 mg/kg, route intravenous; conditions: in vivo
[10] = Inhibition of RNA-dependent DNA polymerase activity of wild type HIV reverse transcriptase assessed as BrdU incorporation by standard ECL assay; set-up: species or system Human immunodeficiency virus
Method in brief: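 Purified recombinant wild-type RT polymerase activity was measured using a 500-nt heteropolymeric RNA template and a biotinylated DNA primer. BrdU incorporation was detected with a ruthenylated anti-BrdU antibody by electrochemiluminescence. Ki is the geometric mean of at least two determinations, each within 25% of the mean.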

Row | SMILES | AUC (Rattus norvegicus) | IC95 [1] | half-life [2] | IC95 [3] | IC95 [4] | IC95 [5] | clearance [6] | IC95 [7] | Ki [8] | Vd [9] | Ki [10]
1 | N#Cc1cc(Cl)cc(Oc2cc(OCc3n[nH]c4ncccc34)cc(Cl)c2Cl)c1 | 3.5 µM | 277 nM | 9.4 h | 103 nM | 18 nM | 31 nM | 5.5 mL/min/kg | 34 nM | 4.6 nM | 1.8 L/kg | 2.7 nM
2 | N#Cc1cc(Cl)cc(Oc2cc(OCc3noc4nc(C5=NCCN5)ccc34)ccc2Cl)c1 |  |  |  | 309 nM | 309 nM |  |  | 309 nM | 6.3 nM |  | 2.3 nM
3 | N#Cc1cc(Cl)cc(Oc2cc(F)cc(OCc3n[nH]c4nc(N)ccc34)c2)c1 |  |  |  | 103 nM | < 3.8 nM |  |  | 309 nM | 3.3 nM |  | 2 nM
4 | N#Cc1cc(Cl)cc(Oc2ccc(F)c(OCc3n[nH]c4ncccc34)c2)c1 |  |  |  | > 8300 nM | 3770 nM |  |  | > 8300 nM | 350 nM |  | 47 nM
5 | N#Cc1cc(Cl)cc(Oc2cc(F)c(Cl)c(OCc3n[nH]c4ncccc34)c2)c1 |  | 93 nM |  | 103 nM | 11 nM | 31 nM |  | 11 nM | 0.8 nM |  | 5.2 nM
6 | N#Cc1cc(Cl)cc(Oc2cc(OCc3noc4nc(N)ccc34)cc(F)c2Cl)c1 | 0.4 µM | 833 nM | 1.9 h | 103 nM | 11 nM | 31 nM | 44.9 mL/min/kg | 103 nM | 0.8 nM | 5.1 L/kg | 0.2 nM
7 | N#Cc1cc(Cl)cc(Oc2cc(F)c(Cl)c(OCc3n[nH]c4nc(N)ccc34)c2)c1 |  |  |  | > 8330 nM | 2780 nM |  |  | > 8330 nM | > 910 nM |  | 120 nM
8 | N#Cc1cc(Cl)cc(Oc2cc(OCc3noc4nc(N5CCOCC5)ccc34)ccc2Cl)c1 |  |  |  | 956 nM | 103 nM |  |  | 926 nM | 8.6 nM |  | 1.8 nM
9 | N#Cc1cc(Cl)cc(Oc2cc(OCc3noc4nc(-n5ccnc5)ccc34)ccc2Cl)c1 | 0.7 µM | 833 nM | 1.7 h | 309 nM | 33 nM | 278 nM | 26.9 mL/min/kg | 103 nM | 0.8 nM | 2.2 L/kg | 0.2 nM
